Source: PubChem BioAssay
M1 agonist: M1 muscarinic receptor agonists, primary screen, CHO-M1 cells, Fluo-4 calcium, agonist mode. Fluo-4 calcium fluorescence; hits give high values. B-score at 10 µM. actives 3% (n = 64,000);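 active = fluorescence rise, raw or as B-score row- and column-corrected plate score, outside the 99.7% band of its plate's samples, either direction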
DAT uptake mod: changed hDAT dopamine uptake under cocaine IC80, either direction, primary screen, cocaine antagonist project, cell-based, LLC-PK1 hDAT, [14C]-dopamine uptake, MLSMR | Sodium-dependent dopamine transporter (Homo sapiens), Q01959 | LLC-PK1 hDAT cells, [14C]-dopamine uptake with cocaine IC80; actives deviate in either direction | B-score at 10 µM | actives 1.3% (n = 110,000) | AID 449768, 2010;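 active = Z score or B-score, a plate-position-corrected score, falls beyond the plate's 99.7% confidence bounds, in either direction; inactive = both scores lie inside the 99.7% bounds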
Target sequence (Q01959 whole entry, looked up): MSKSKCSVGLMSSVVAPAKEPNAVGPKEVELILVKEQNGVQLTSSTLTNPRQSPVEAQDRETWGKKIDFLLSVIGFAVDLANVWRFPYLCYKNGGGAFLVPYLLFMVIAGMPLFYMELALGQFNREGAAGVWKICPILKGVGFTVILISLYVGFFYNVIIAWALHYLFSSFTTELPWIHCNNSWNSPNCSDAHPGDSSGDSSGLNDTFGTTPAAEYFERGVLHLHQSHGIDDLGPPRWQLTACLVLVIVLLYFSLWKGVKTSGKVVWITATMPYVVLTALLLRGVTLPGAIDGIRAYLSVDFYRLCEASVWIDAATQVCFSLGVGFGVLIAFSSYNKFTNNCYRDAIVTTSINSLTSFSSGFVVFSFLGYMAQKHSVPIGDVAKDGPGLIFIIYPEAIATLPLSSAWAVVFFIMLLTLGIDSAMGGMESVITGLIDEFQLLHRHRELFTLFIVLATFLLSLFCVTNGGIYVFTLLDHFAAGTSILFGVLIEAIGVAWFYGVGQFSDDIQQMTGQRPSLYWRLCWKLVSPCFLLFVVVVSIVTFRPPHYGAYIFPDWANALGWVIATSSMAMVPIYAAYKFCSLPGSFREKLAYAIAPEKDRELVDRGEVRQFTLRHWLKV
HEK293 NFkB inh: inhibitors of PMA/ionomycin-induced NF-kB reporter, primary screen, antigen receptor NF-kB inhibitor project, cell-based, HEK-293 luciferase reporter, luminescence; HEK-293 NF-kB luciferase reporter; inhibition, % at 3 µM; actives 0.21% (n = 62,000); AID 465, 2006;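 active = inhibition above the mean of all tested compounds plus 3 SD, cut at about 40% in these data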
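Reagent: PMA plus ionomycin mix as NF-kB-activating stimulus. Assay system: NF-kB luciferase reporter HEK-293 cells. Technique: luminescence from luciferase substrate reagent. Incubation: 1 h compound pre-incubation, 16 h PMA/ionomycin at 37 °C. Benchmarks: DMSO only as uninhibited control, 10 µM reference inhibitor as full inhibition. Repeats: tested once.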
D1 allo mod: D1 CRE-luciferase signal change, two-sided – cell-based, HEK293 D1, dopamine EC30, D1 allosteric modulator project, primary screen | D(1A) dopamine receptor (Homo sapiens), P21728 | dopamine EC30 potentiation; actives deviate in either direction | B-score at 10 µM | actives 5.9% (n = 58,000) | AID 641, 2007;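 active = luminescence count or its row- and column-corrected plate score outside the 99.7% band of the plate's sample wells, on either side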
BAP1 inh: inhibitors of BAP1 deubiquitinase, primary screen, biochemical, Ub-AMC fluorescence, kinetic | recombinant BAP1, Ub-AMC hydrolysis fluorescence kinetic; hits give low values | calls only at 20 µM | actives 0.48% (n = 72,000) | Ubiquitin carboxyl-terminal hydrolase BAP1 (Homo sapiens), Q92560;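 active = activity remaining at or below 50% of control, provided the compound also passes the data quality filters; inactive = the rest, including low values that fail the filters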
M1 antag: antagonists of rat M1 muscarinic receptor | Muscarinic acetylcholine receptor M1 (Rattus norvegicus), P08482 | CHO-M1 cells, Fluo-4 calcium, ACh EC80 antagonist mode; hits give low values | B-score at 10 µM | actives 3.4% (n = 64,000) | AID 628, 2007;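 active = calcium fluorescence response, raw or row-and-column corrected B-score, differing from the plate sample mean either way at a set confidence level, mostly lower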
BAP1 inh confirm: BAP1 deubiquitinase inhibitors, hit retest, confirmation, orthogonal assay, biochemical, Ub-ethyl ester substrate, HPLC readout; shares compounds with BAP1 inh; purified BAP1, Ub-ethyl ester hydrolysis; hits give low values; % of control activity, % at 20 µM; actives 8% (n = 310); AID 753, 2007;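 active = percent of control activity at or below 60%; inconclusive = HPLC trace unusable from injection failure or solvent front hiding peaks; inactive = the rest, plus ubiquitin peak ratio over a set limit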
Hits are given with their value; – = inactive; ? = inconclusive; · = no result shown; + = active, no number. In the library only some 7.2% were active in any assay of this set; here they are far more common.

SMILES	M1 agonist	DAT uptake mod	HEK293 NFkB inh	D1 allo mod	BAP1 inh	M1 antag	BAP1 inh confirm
COc1ccc(C2c3c(ncn(CCN4CCOCC4)c3=N)Oc3ccc4ccccc4c32)cc1 (stereo not given)	·	3.4	·	·	·	·	·
COC(=O)C1=C(C)NC(=O)NC1c1cc(Cl)ccc1OC (stereo not given)	–	–	–	–	+	–	–
CCc1ccccc1NC(=O)c1ccc(CN2CCC(Cc3ccccc3)CC2)cc1	·	-6.89	·	·	·	·	·
CSc1nc(-c2ccccc2O)nc(-c2ccccc2O)n1	–	·	–	–	+	–	–
c1ccc(N2CCN(c3c4c(nc5ncnn35)CCC4)CC2)cc1	–	–	–	–	–	–	·
CC1CCCN(CCCNC(=O)C2CC(=O)N(c3ccc(F)c(Cl)c3)C2)C1 (stereo not given)	–	–	–	–	–	–	·
Fc1ccc(OCCCCCCN2CCCC2)cc1	·	–	·	·	·	·	·
CCCC1C2CN(C(C)C)CC=C2C(C#N)=C(N)C1(C#N)C#N (stereo not given)	8.3	·	–	–	+	–	–
O=C1CC(c2ccncc2)c2cc3c(cc2N1)OCCO3 (stereo not given)	–	–	–	–	–	–	·
O=C(CSc1nnc(-c2ccc(F)cc2)o1)Nc1ccccc1N1CCOCC1	·	3.3	·	·	·	·	·
Cc1ccccc1Cn1ccc(NC(=O)CCSc2nc(-c3ccco3)cc(C(F)(F)F)n2)n1	–	–	–	–	·	–	·
CC=CCOC(=O)C1=C(C)NC(=O)NC1c1ccc(O)c(OC)c1 (stereo not given)	·	·	·	·	–	·	·
CCCCn1c2c(c3ccccc31)CCc1nonc1-2	–	–	–	–	+	–	51
CCC(c1nnnn1CC1CCCO1)N(CCN1CCOCC1)Cc1cc2cc(C)ccc2[nH]c1=O (stereo not given)	–	-1.8	–	–	–	–	·
CCOC(=O)c1ccc(NC(=O)CSc2nc(C)cc(=O)[nH]2)cc1	–	–	–	–	+	–	?
O=C(CN(Cc1ccccc1)S(=O)(=O)c1ccc2c(c1)OCCO2)Nc1ccc2c(c1)OCCO2	–	–	–	–	+	–	–
CCN(CCCNC(=O)c1cn(CC)c2ccc(S(=O)(=O)N(C)C)cc2c1=O)c1cccc(C)c1	–	–	–	–	–	–	·
c1cncc(Nc2nc(-c3cccnc3)cs2)c1	–	–	–	–	–	–	·
N#Cc1c(NC(=O)CSc2nnnn2C2CCCCC2)sc2c1CCCC2	–	–	–	–	+	–	–
O=c1cc(CN2CCOCC2)nc(C2CC2)[nH]1	·	-7.2	·	·	·	·	·
Cn1c(C(=O)N2CCCc3ccccc32)cc2c(=O)n3ccccc3nc21	–	·	–	–	+	–	–
O=C(O)c1oc2ccc(Br)cc2c1-n1cccc1	–	–	–	–	+	–	–
CCOc1cccc2sc(NC(=O)c3ccc(S(=O)(=O)N(CC)CC)cc3)nc12	·	·	·	·	–	·	·
Oc1ccc(-c2nc3ccc4ccccc4c3c3c2CCCC3)cc1O	·	·	·	·	–	·	·
COC(=O)c1ccccc1NC(=O)c1sc(=S)n(C)c1N	–	6	–	–	+	–	51
SMILES	M1 agonist	DAT uptake mod	HEK293 NFkB inh	D1 allo mod	BAP1 inh	M1 antag	BAP1 inh confirm
O=C(Nc1nc2ccc(Cl)cc2s1)c1ccc(Br)o1	–	–	–	–	+	–	–
CCCOC(=O)C1=C(C)NC2=C(C(=O)CCC2)C1c1cccc(OC)c1OC (stereo not given)	–	–	–	–	+	–	34
CCOC(=O)c1c(NC(=O)c2ccc(S(=O)(=O)N3CC(C)OC(C)C3)cc2)sc(C)c1C (stereo not given)	·	·	·	·	–	·	·
CCCCNC(=O)Nc1c(C(=O)OCC)[nH]c2ccccc12	–	–	–	–	–	–	·
Cc1ccc(C)c(S(=O)(=O)N2CCC(c3nc4c(nnn4Cc4ccc(F)cc4)c(=O)[nH]3)CC2)c1	–	–	–	–	+	–	–
COC(=O)c1ccc(NC(=O)c2ccccc2N(C)S(C)(=O)=O)cc1	–	-2.7	–	–	–	–	·
CC1CCc2sc(NC(=O)c3cc(Cl)ccc3[N+](=O)[O-])c(C(N)=O)c2C1 (stereo not given)	·	·	·	·	–	·	·
CCSc1sccc1C1C(C#N)=C(N)N(c2cccnc2)C2=C1C(=O)CCC2 (stereo not given)	–	–	–	–	+	–	–
CCOc1ccccc1Oc1coc2cc(O)ccc2c1=O	–	–	–	–	+	–	–
Cc1cc(C)c2c(n1)nn1c(N3CCN(c4ccccc4)CC3)cc(C)nc21	–	–	–	-4.1	–	–	·
CCCC(c1nnnn1CC(=O)OCC)N(Cc1cc2ccc(C)cc2[nH]c1=O)C1CCCC1 (stereo not given)	·	–	–	·	–	·	·
Cc1cc2cc(C(c3nnnn3Cc3ccco3)N3CCc4ccccc4C3)c(=O)[nH]c2cc1C (stereo not given)	–	3.87	–	–	–	–	·
Cc1ccc(Cn2nnc3c(=O)[nH]c(C4CCN(S(=O)(=O)c5cc(C)ccc5C)CC4)nc32)cc1	–	–	–	–	+	–	–
COc1ccc(N=C2CCCN2CC(N)=O)cc1	–	–	–	–	+	–	–
COc1ccccc1C(=O)N1CCNC(=O)C1CC(=O)Nc1cccc(C)c1 (stereo not given)	·	–	·	·	·	·	·
CCOC(=O)c1c(C)[nH]c2c1cc(O)c1ccccc12	·	–	·	·	·	·	·
CCN1C(=Cc2ccc3ccccc3[n+]2CC)Sc2cc(NC(C)=O)ccc21	·	·	·	·	–	·	·
CC12C=CC(C)(O1)C1C(=O)N(c3cccc4ccccc34)C(=O)C12 (stereo not given)	·	·	·	·	–	·	·
C=CCn1c(C)cc(C(=O)COc2ncnc3sccc23)c1C	–	–	–	-4.47	–	–	·
Cc1ccc(N2C(=O)C(N3C(=O)c4ccc([N+](=O)[O-])cc4C3=O)C2c2ccc3c(c2)OCO3)cc1F (stereo not given)	·	·	·	·	–	·	·
COc1ccccc1Oc1coc2cc(O)ccc2c1=O	–	–	–	–	+	–	–
CC1=CN2C(=O)CC(=O)N=C2C=C1	·	·	·	·	–	·	·
Cc1ccc(C(=O)Nc2sc3c(c2C(=O)O)CCCCC3)o1	–	–	–	-3	–	–	·
O=c1oc(-c2cc3ccccc3o2)nc2sc3c(c12)CCCC3	–	–	–	–	+	–	–
Cc1nc(N2CCN(c3ccccc3)CC2)nc2c1C(=O)CC(c1ccccc1)C2 (stereo not given)	–	–	–	–	+	–	–
Cc1cc(C(=O)NCc2cc(C(=O)O)oc2C)c(C)o1	–	–	–	–	+	–	–
